From ChEMBL document CHEMBL3232844, “Synthesis and structure activity relationships of schweinfurthin indoles” (2014)

Columns and labels:
Assay type in all cases: functional
[1] = tested on: MDA-MB-231; experiment: Cytotoxicity against human MDA-MB-231 cells
In short: (§1)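 Tested in a 60-cell-line human tumor panel screen; the read-out is growth inhibition, reported as GI50 for each cell line.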

[2] = tested on: CCRF-CEM; experiment: Cytotoxicity against human CCRF-CEM cells
[3] = tested on: SN12C; experiment: Cytotoxicity against human SN12C cells; in short: as §1
[4] = tested on: IGROV-1; experiment: Cytotoxicity against human IGROV1 cells; in short: as §1
[5] = tested on: RXF 393; experiment: Cytotoxicity against human RXF393 cells; in short: as §1
[6] = tested on: COLO 205; experiment: Cytotoxicity against human COLO205 cells; in short: as §1
[7] = Cytotoxicity against human NCI-ADR-RES cells; in short: as §1
[8] = tested on: NCI-H460; experiment: Cytotoxicity against human NCI-H460 cells; in short: as §1
[9] = tested on: SF-539; experiment: Cytotoxicity against human SF539 cells; in short: as §1
[10] = tested on: PC-3; experiment: Cytotoxicity against human PC3 cells; in short: as §1
[11] = tested on: NCI-H322M; experiment: Cytotoxicity against human NCI-H322M cells; in short: as §1
[12] = Cytotoxicity against human UACC257 cells
In short: (§2)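 Cell line run as part of the 60-cell-line screening panel; growth inhibition was reported as a GI50 for each line.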

[13] = tested on: A498; experiment: Cytotoxicity against human A498 cells; in short: as §1
[14] = Cytotoxicity against human UO31 cells; in short: as §2
[15] = tested on: T47D; experiment: Cytotoxicity against human T47D cells; in short: as §2
[16] = tested on: HT-29; experiment: Cytotoxicity against human HT-29 cells; in short: as §1
[17] = Cytotoxicity against human OVCAR4 cells; in short: as §1
[18] = Cytotoxicity against human EKVX cells; in short: as §1
[19] = tested on: SNB-75; experiment: Cytotoxicity against human SNB75 cells; in short: as §2
[20] = tested on: ACHN; experiment: Cytotoxicity against human ACHN cells; in short: as §1
[21] = tested on: 786-0; experiment: Cytotoxicity against human 786-0 cells; in short: as §1
[22] = Cytotoxicity against human OVCAR3 cells; in short: as §1
[23] = tested on: SK-OV-3; experiment: Cytotoxicity against human SKOV3 cells; in short: as §1
[24] = tested on: HL-60(TB); experiment: Cytotoxicity against human HL-60(TB) cells
In short: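 Tested within the NCI 60-cell-line screen, with GI50 as the read-out. Values are the average of two independent experiments. The lowest concentration tested was 10 nM.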

[25] = tested on: BT-549; experiment: Cytotoxicity against human BT549 cells; in short: as §1
[26] = tested on: SK-MEL-2; experiment: Cytotoxicity against human SK-MEL-2 cells; in short: as §1
[27] = tested on: CAKI-1; experiment: Cytotoxicity against human Caki1 cells; in short: as §1
[28] = tested on: A549; experiment: Cytotoxicity against human A549 cells; in short: as §1
[29] = tested on: LOX IMVI; experiment: Cytotoxicity against human LOXIMVI cells; in short: as §1
[30] = tested on: MOLT-4; experiment: Cytotoxicity against human MOLT4 cells; in short: as §1
[31] = tested on: SK-MEL-5; experiment: Cytotoxicity against human SK-MEL-5 cells; in short: as §1
[32] = Cytotoxicity against human HCT15 cells; in short: as §1
[33] = tested on: HCT-116; experiment: Cytotoxicity against human HCT116 cells; in short: as §1
[34] = Cytotoxicity against human UACC62 cells; in short: as §2
[35] = tested on: MDA-MB-468; experiment: Cytotoxicity against human MDA-MB-468 cells; in short: as §1
[36] = tested on: M14; experiment: Cytotoxicity against human M14 cells; in short: as §1
[37] = tested on: MCF7; experiment: Cytotoxicity against human MCF7 cells; in short: as §1
[38] = tested on: U-251; experiment: Cytotoxicity against human U251 cells; in short: as §2
[39] = tested on: NCI-H226; experiment: Cytotoxicity against human NCI-H226 cells; in short: as §1
[40] = tested on: NCI-H23; experiment: Cytotoxicity against human NCI-H23 cells; in short: as §1
[41] = tested on: K562; experiment: Cytotoxicity against human K562 cells; in short: as §1
[42] = tested on: MDA-MB-435; experiment: Cytotoxicity against human MDA-MB-435 cells; in short: as §1
[43] = tested on: SF-295; experiment: Cytotoxicity against human SF295 cells; in short: as §1
[44] = read-out: pLC50 (the source's name) (converted)

COc1cc(/C=C/c2cc(O)c3c(C/C=C(\C)CCC=C(C)C)c[nH]c3c2)cc2c1O[C@]1(C)CC[C@@H](O)C(C)(C)[C@H]1C2
GI50 [1]: 1100 nM | LC50 [1]: 85.1 µM | TGI ([1]; read-out: pTGI (converted)): 6.31 µM | GI50 [2]: 724 nM | CC50 [2, 44]: > 100 µM | TGI ([2]; read-out: pTGI (converted)): > 100 µM | GI50 [3]: 60.3 µM | LC50 [3]: > 100 µM | TGI ([3]; read-out: pTGI (converted)): > 100 µM | GI50 [4]: 1620 nM | CC50 [4, 44]: > 100 µM | TGI ([4]; read-out: pTGI (converted)): > 100 µM | GI50 [5]: 66.1 nM | LC50 [5]: 3.63 µM | TGI ([5]; read-out: pTGI (converted)): 309 nM | GI50 [6]: 331 nM | CC50 [6, 44]: 6.31 µM | TGI ([6]; read-out: pTGI (converted)): 1020 nM | GI50 [7]: 46.8 µM | CC50 [7, 44]: > 100 µM | TGI ([7]; read-out: pTGI (converted)): > 100 µM | GI50 [8]: 1200 nM | CC50 [8, 44]: 57.5 µM | TGI ([8]; read-out: pTGI (converted)): 6.61 µM | GI50 [9]: 229 nM | CC50 [9, 44]: 6.03 µM | TGI ([9]; read-out: pTGI (converted)): 1450 nM | GI50 [10]: 457 nM | LC50 [10]: > 100 µM | TGI ([10]; read-out: pTGI (converted)): 24.5 µM | GI50 [11]: 60.3 µM | CC50 [11, 44]: > 100 µM | TGI ([11]; read-out: pTGI (converted)): > 100 µM | GI50 ([12]; UACC-257): 9.12 µM | CC50 ([12]; UACC-257, read-out: pLC50 (the source's name) (converted)): > 100 µM | TGI ([12]; UACC-257, read-out: pTGI (converted)): 49 µM | GI50 [13]: 1200 nM | CC50 [13, 44]: > 100 µM | TGI ([13]; read-out: pTGI (converted)): 9.77 µM | GI50 ([14]; UO-31): 933 nM | LC50 ([14]; UO-31): 8.91 µM | TGI ([14]; UO-31, read-out: pTGI (converted)): 2950 nM | GI50 [15]: 6.92 µM | CC50 [15, 44]: > 100 µM | TGI ([15]; read-out: pTGI (converted)): > 100 µM | GI50 [16]: 219 nM | CC50 [16, 44]: 20.4 µM | TGI ([16]; read-out: pTGI (converted)): 1660 nM | GI50 ([17]; OVCAR-4): 6.46 µM | CC50 ([17]; OVCAR-4, read-out: pLC50 (the source's name) (converted)): > 100 µM | TGI ([17]; OVCAR-4, read-out: pTGI (converted)): > 100 µM | GI50 [18]: 724 nM | CC50 [18, 44]: > 100 µM | TGI ([18]; read-out: pTGI (converted)): 4.47 µM | GI50 [19]: 245 nM | CC50 [19, 44]: > 100 µM | TGI ([19]; read-out: pTGI (converted)): 3.63 µM | GI50 [20]: 7.24 µM | LC50 (concentration killing 50% of cells) [20]: > 100 µM | TGI ([20]; read-out: pTGI (converted)): > 100 µM | GI50 [21]: 46.8 nM | LC50 (concentration killing 50% of cells) [21]: 5.62 µM | TGI ([21]; read-out: pTGI (converted)): 1120 nM | GI50 ([22]; OVCAR-3): 33.9 µM | CC50 ([22]; OVCAR-3, read-out: pLC50 (the source's name) (converted)): > 100 µM | TGI ([22]; OVCAR-3, read-out: pTGI (converted)): > 100 µM | GI50 [23]: 5.13 µM | LC50 [23]: > 100 µM | TGI ([23]; read-out: pTGI (converted)): > 100 µM | GI50 [24]: 398 nM | CC50 [24, 44]: > 100 µM | TGI ([24]; read-out: pTGI (converted)): 12.3 µM | GI50 [25]: 525 nM | CC50 [25, 44]: > 100 µM | TGI ([25]; read-out: pTGI (converted)): > 100 µM | GI50 [26]: 871 nM | CC50 [26, 44]: > 100 µM | TGI ([26]; read-out: pTGI (converted)): 18.2 µM | GI50 [27]: 447 nM | LC50 [27]: 7.76 µM | TGI ([27]; read-out: pTGI (converted)): 1820 nM | GI50 [28]: 2570 nM | CC50 [28, 44]: > 100 µM | TGI ([28]; read-out: pTGI (converted)): > 100 µM | GI50 [29]: 1260 nM | CC50 [29, 44]: 29.5 µM | TGI ([29]; read-out: pTGI (converted)): 4.79 µM | GI50 [30]: 282 nM | CC50 [30, 44]: > 100 µM | TGI ([30]; read-out: pTGI (converted)): 2510 nM | GI50 [31]: 1070 nM | CC50 [31, 44]: 5.37 µM | TGI ([31]; read-out: pTGI (converted)): 2400 nM | GI50 ([32]; HCT-15): 741 nM | CC50 ([32]; HCT-15, read-out: pLC50 (the source's name) (converted)): 53.7 µM | TGI ([32]; HCT-15, read-out: pTGI (converted)): 6.76 µM | GI50 [33]: 1380 nM | CC50 [33, 44]: > 100 µM | TGI ([33]; read-out: pTGI (converted)): 22.9 µM | GI50 ([34]; UACC-62): 1260 nM | CC50 ([34]; UACC-62, read-out: pLC50 (the source's name) (converted)): > 100 µM | TGI ([34]; UACC-62, read-out: pTGI (converted)): 4.68 µM | GI50 [35]: 2000 nM | LC50 [35]: > 100 µM | TGI ([35]; read-out: pTGI (converted)): 44.7 µM | GI50 [36]: 2000 nM | CC50 [36, 44]: > 100 µM | TGI ([36]; read-out: pTGI (converted)): 11.2 µM | GI50 [37]: 617 nM | LC50 [37]: 8.51 µM | TGI ([37]; read-out: pTGI (converted)): 2450 nM | GI50 [38]: 603 nM | CC50 [38, 44]: > 100 µM | TGI ([38]; read-out: pTGI (converted)): > 100 µM | GI50 [39]: 24 µM | CC50 [39, 44]: > 100 µM | TGI ([39]; read-out: pTGI (converted)): > 100 µM | GI50 [40]: 2450 nM | CC50 [40, 44]: > 100 µM | TGI ([40]; read-out: pTGI (converted)): 24.5 µM | GI50 [41]: 417 nM | CC50 [41, 44]: > 100 µM | TGI ([41]; read-out: pTGI (converted)): 8.71 µM | GI50 [42]: 4.07 µM | CC50 [42, 44]: > 100 µM | TGI ([42]; read-out: pTGI (converted)): > 100 µM | GI50 ([43]; read-out: GI50): 110 nM | GI50 ([43]; read-out: pGI50 (converted)): 112 nM | CC50 [43, 44]: 2880 nM | TGI ([43]; read-out: pTGI (converted)): 417 nM
